Data as given in ChEMBL document CHEMBL3085690, “Naturally occurring antimicrobial peptide OH-CATH30 selectively regulates the innate immune response to protect against sepsis” (J Med Chem, 2013).
Activity calls are given as the source filed them. No cut-off for these calls is given here. Peptide text beside a SMILES is read from it.

Assays:
BMDM [1] = assay: Increase of CXCL2 production in mouse BMDM after 6 hrs by ELISA in presence of TLR4/MD2 Ab; assay type: functional
Mus musculus [2] = assay: Stimulation of innate immune response in Kunming mouse assessed as protection against CLP-induced mortality by measuring survival rate at 10 mg/kg, ip administered 12 hrs before bacterial infection measured up to 7 days; assay type: functional; conditions: route intraperitoneal
Mus musculus [3] = assay: Stimulation of innate immune response in Kunming mouse infected with Escherichia coli ATCC 25922 assessed as reduction of bacterial burden in peritoneal lavage by measuring survival rate at 10 mg/kg, ip administered 5 hrs before bacterial infection measured up to 7 days; assay type: functional, organism-based; set-up: dose 10 mg/kg
Summary of the method: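 Peptide at 10 mg/kg ip was given 5 h before ip challenge with E. coli 25922 (2.5 × 10^8 CFU), P. aeruginosa 27853 (8 × 10^7 CFU) or S. aureus 25923 (2 × 10^8 CFU) per mouse. Viable bacteria were counted in peritoneal lavage collected in 2 mL of cold saline (n = 7, 6 and 8 respectively; unpaired t test). Survival was recorded for up to 7 days.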

Mus musculus [4] = assay: Stimulation of innate immune response in Kunming mouse assessed as increase of IL-10 level in peritoneal lavage at 10 mg/kg, ip after 5 hrs; assay type: functional, organism-based; set-up: dose 10 mg/kg
Summary of the method: (§1)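 Female Kunming mice (18−22 g) received a single ip injection of peptide at 10 mg/kg in sterile saline. Peritoneal lavage was collected in 2 mL of cold sterile saline 5 h later, and cytokines and chemokines were measured by ELISA. Data are mean ± SD from four mice, compared by unpaired t test.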

[5] = Increase of IL-1Ra protein level in mouse BMDM at 10 ug/ml after 18 hrs by ELISA; assay type: functional
Summary of the method: (§2)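 Bone marrow-derived macrophages (RPMI 1640, 10% FCS, 20% L929-conditioned medium) stimulated with peptide for 18 h. Cytokines and chemokines in culture supernatant quantified by sandwich ELISA. Mean ± SD from three independent experiments, unpaired t test.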

Mus musculus [6] = assay: Stimulation of innate immune response in Kunming mouse assessed as protection against Staphylococcus aureus ATCC 25923-induced mortality by measuring survival rate at 10 mg/kg, ip administered 5 hrs before bacterial infection measured up to 7 days; assay type: functional; conditions: route intraperitoneal
Summary of the method: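 Female Kunming mice (18−22 g) received a single ip dose in sterile saline 5 h before ip challenge with P. aeruginosa 27853 (8 × 10^7 CFU/mouse; n = 8) or S. aureus 25923 (2 × 10^8 CFU/mouse; n = 10). Mice were checked every 6 h for up to 7 days, with a humane end point. Curves were compared by log-rank test.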

RAW264.7 [7] = assay: Inhibition of LPS-induced TNFalpha production in mouse RAW264.7 cells 2 to 50 ug/ml after 6 hrs by ELISA; assay type: functional, cell-based
Mus musculus [8] = assay: Stimulation of innate immune response in clodronate liposomes treated Kunming mouse monocytes depletion model assessed as recruitment of neutrophils at 10 mg/kg, ip; assay type: functional, organism-based; set-up: dose 10 mg/kg
BMDM [9] = assay: Induction of CXCL5 mRNA up-regulation in mouse BMDM at 20 ug/ml after 3 hrs by qRT-PCR analysis; assay type: functional
Summary of the method: (§3)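 Murine BMDMs stimulated with peptide, then target mRNA quantified by qRT-PCR. Expression normalized to GAPDH, with untreated cells set to 1.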

BMDM [10] = assay: Increase of CXCL2 production in mouse BMDM after 6 hrs by ELISA in presence of WRW4; assay type: functional
Mus musculus [11] = assay: Stimulation of innate immune response in Kunming mouse infected with Pseudomonas aeruginosa ATCC 27853 assessed as effect on CCL2 production in peritoneal lavage at 10 mg/kg, ip after 3 hrs by ELISA; assay type: functional, organism-based; set-up: dose 10 mg/kg
Summary of the method: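 Mice were pretreated ip with peptide at 10 mg/kg 5 h before ip challenge with P. aeruginosa 27853 at 8 × 10^7 CFU/mouse. CCL2 and CXCL2 were measured in peritoneal lavage collected 3 h after inoculation. TNF-α and IL-6 were measured in serum collected 5 h after inoculation. All were read by ELISA; data are mean ± SD from four mice, unpaired t test.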

THP-1 = assay: Increase of cytokine production in PMA-differentiated human THP1 cells by ELISA; assay type: functional, cell-based
[12] = biological target: Mitogen-activated protein kinase 1 and 3 (ERK2 and ERK1) (Mus musculus) (UniProt P63085+Q63844); assay: Activation of ERK1/2 in mouse BMDM assessed as phosphorylation at 10 ug/ml after 15 to 30 mins by Western blotting; assay type: protein assay
Mitogen-activated protein kinase 1 and 3 (ERK2 and ERK1) (Mus musculus), sequence (P63085 whole entry, looked up): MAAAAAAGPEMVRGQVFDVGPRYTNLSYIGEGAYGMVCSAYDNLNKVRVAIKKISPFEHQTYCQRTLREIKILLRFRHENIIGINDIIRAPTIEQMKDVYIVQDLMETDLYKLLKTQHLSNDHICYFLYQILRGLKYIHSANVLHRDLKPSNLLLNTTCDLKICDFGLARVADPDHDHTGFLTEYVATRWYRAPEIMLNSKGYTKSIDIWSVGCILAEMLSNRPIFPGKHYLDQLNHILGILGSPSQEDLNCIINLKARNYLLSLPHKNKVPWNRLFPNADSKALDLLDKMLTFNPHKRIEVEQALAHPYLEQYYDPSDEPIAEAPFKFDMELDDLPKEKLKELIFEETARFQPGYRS
Mitogen-activated protein kinase 1 and 3 (ERK2 and ERK1) (Mus musculus), sequence (Q63844 whole entry, looked up): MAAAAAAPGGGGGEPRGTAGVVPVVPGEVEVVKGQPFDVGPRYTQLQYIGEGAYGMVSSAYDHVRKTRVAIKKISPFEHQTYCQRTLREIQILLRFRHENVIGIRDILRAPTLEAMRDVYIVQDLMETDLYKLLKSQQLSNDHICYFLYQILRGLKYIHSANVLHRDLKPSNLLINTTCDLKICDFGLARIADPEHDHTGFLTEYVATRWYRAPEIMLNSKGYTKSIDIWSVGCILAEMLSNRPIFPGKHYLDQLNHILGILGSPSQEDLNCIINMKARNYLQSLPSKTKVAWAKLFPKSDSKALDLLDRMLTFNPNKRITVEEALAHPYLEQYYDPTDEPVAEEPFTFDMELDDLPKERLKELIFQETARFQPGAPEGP
Summary of the method: (§4)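 BMDMs (bone marrow cells grown in RPMI 1640 with 10% FCS and 20% L929-conditioned medium) stimulated, then lysates run on 10% SDS-PAGE and transferred to PVDF. Membranes blocked with 5% BSA and probed with phospho-ERK1/2 and total ERK1/2 antibodies, or with anti-IκBα. HRP anti-rabbit secondary, chemiluminescent detection.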

BMDM [13] = assay: Induction of CXCL3 mRNA up-regulation in mouse BMDM at 20 ug/ml after 3 hrs by qRT-PCR analysis; assay type: functional; summary of the method: as §3
RAW264.7 [14] = assay: Inhibition of LTA-induced TNFalpha production in mouse RAW264.7 cells 2 to 50 ug/ml after 6 hrs by ELISA; assay type: functional, cell-based
RAW264.7 [15] = assay: Inhibition of LPS-induced IL-6 production in mouse RAW264.7 cells 2 to 50 ug/ml after 6 hrs by ELISA; assay type: functional, cell-based
[16] = biological target: Transcription factor p65 (Mus musculus) (UniProt Q04207); assay: Activation of NFkappaB in mouse BMDM assessed as degradation of IkappaBalpha at 10 ug/ml after 15 to 30 mins by Western blotting; summary of the method: as §4
Transcription factor p65 (Mus musculus), sequence (Q04207 whole entry): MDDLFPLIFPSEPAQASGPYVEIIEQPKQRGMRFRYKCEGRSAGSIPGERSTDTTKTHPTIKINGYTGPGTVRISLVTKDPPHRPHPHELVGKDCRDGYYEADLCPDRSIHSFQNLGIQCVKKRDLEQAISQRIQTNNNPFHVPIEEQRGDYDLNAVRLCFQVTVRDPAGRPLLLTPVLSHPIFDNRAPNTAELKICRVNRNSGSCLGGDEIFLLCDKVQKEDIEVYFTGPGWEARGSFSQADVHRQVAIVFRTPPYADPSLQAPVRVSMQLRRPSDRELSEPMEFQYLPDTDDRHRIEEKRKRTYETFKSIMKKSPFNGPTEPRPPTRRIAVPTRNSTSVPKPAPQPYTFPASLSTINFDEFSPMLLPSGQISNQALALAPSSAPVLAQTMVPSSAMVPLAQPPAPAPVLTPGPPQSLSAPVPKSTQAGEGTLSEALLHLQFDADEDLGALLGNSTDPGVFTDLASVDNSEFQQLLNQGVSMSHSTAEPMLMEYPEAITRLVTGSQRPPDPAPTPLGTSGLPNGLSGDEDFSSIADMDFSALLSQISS

[17] = Induction of IL-17alpha mRNA up-regulation in mouse BMDM at 20 ug/ml after 3 hrs by qRT-PCR analysis relative to control; assay type: functional; summary of the method: as §3
BMDM [18] = assay: Increase of CCL2 protein level in mouse BMDM at 20 ug/ml after 18 hrs by ELISA; assay type: functional; summary of the method: as §2
BMDM [19] = assay: Increase of CXCL2 production in mouse BMDM after 6 hrs by ELISA in presence of KN-62; assay type: functional
Mus musculus [20] = assay: Stimulation of innate immune response in Kunming mouse assessed as increase of IL-1Ra level in peritoneal lavage at 10 mg/kg, ip after 5 hrs; assay type: functional, organism-based; set-up: dose 10 mg/kg; summary of the method: as §1
[21] = Induction of IL-10 mRNA up-regulation in mouse BMDM at 20 ug/ml after 3 hrs by qRT-PCR analysis relative to control; assay type: functional; summary of the method: as §3
Mus musculus [22] = assay: Stimulation of innate immune response in Kunming mouse assessed as increase of monocytes/macrophages in peritoneal lavage at 10 mg/kg, ip after 5 hrs; assay type: functional, organism-based; set-up: dose 10 mg/kg
Summary of the method: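 Female Kunming mice were given peptide ip at 10 mg/kg. At 5 h, peritoneal cells were recovered by lavage with 2 mL PBS and counted. Cells were stained with anti-F4/80-PE and GR1-FITC for 30 min at room temperature and typed by flow cytometry: neutrophils GR1+/F4/80−, resident monocytes/macrophages GR1−/F4/80+, inflammatory monocytes GR1+/F4/80+. Data are mean ± SD from three mice, unpaired t test.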

BMDM [23] = assay: Increase of TNFalpha protein level in mouse BMDM at 20 ug/ml after 18 hrs by ELISA; assay type: functional; summary of the method: as §2

CC[C@H](C)[C@H](NC(=O)[C@@H](NC(=O)[C@H](CCCNC(=N)N)NC(=O)[C@@H]1CCCN1C(=O)[C@H](CCCCN)NC(=O)[C@H](CCCCN)NC(=O)[C@H](Cc1ccccc1)NC(=O)[C@H](Cc1ccccc1)NC(=O)[C@H](CCCCN)NC(=O)[C@H](CCCCN)NC(=O)[C@H](C)NC(=O)[C@H](CCCNC(=N)N)NC(=O)[C@H](CCCCN)NC(=O)[C@H](CCCCN)NC(=O)[C@@H](NC(=O)[C@H](CO)NC(=O)[C@H](CC(N)=O)NC(=O)[C@H](CCCCN)NC(=O)[C@H](CC(C)C)NC(=O)[C@H](CCCCN)NC(=O)[C@H](CCCCN)NC(=O)[C@H](Cc1ccccc1)NC(=O)[C@H](Cc1ccccc1)NC(=O)[C@@H](N)CCCCN)C(C)C)C(C)C)C(=O)NCC(=O)N[C@H](C(=O)N[C@@H](CO)C(=O)N[C@H](C(=O)N1CCC[C@H]1C(=O)N[C@@H](Cc1ccccc1)C(=O)O)[C@@H](C)CC)C(C)C (H-KFFKKLKNSVKKRAKKFFKKPRVIGVSIPF-OH)
Activity (BMDM [1]): inactive | survival at 10 mg/kg (Mus musculus [2]): 70% | Activity (Mus musculus [3]): Active | Activity (Mus musculus [4]): Active | Activity [5]: 232 pg/mL | survival at 10 mg/kg (Mus musculus [6]): > 60% | inhibition (RAW264.7 [7]): Active | Activity (Mus musculus [8]): inactive | Activity (BMDM [9]): Active | Activity (BMDM [10]): Active | Activity (Mus musculus [11]): Active | Activity (THP-1): Active | Activity [12]: Active | Activity (BMDM [13]): Active | inhibition (RAW264.7 [14]): inactive | inhibition (RAW264.7 [15]): Active | Activity [16]: inactive | fold change (FC) [17]: 51 | Activity (BMDM [18]): Active | Activity (BMDM [19]): Active | Activity (Mus musculus [20]): Active | fold change (FC) [21]: 5 | Activity (Mus musculus [22]): Active | Activity (BMDM [23]): inactive
